The text below walks through data of the RNAGym collection of RNA variant scans (doi:10.1101/gad.245936.114).

Fewer inactive variants are shown than the library holds.

The chains are these.
B1: tRNA (parent)
chain: CUCUCGGUAGCCAAGUUGGUUUAAGGCGCAAGACUUUAAUUUAUCACUACGAAAUCUUGAGAUCGGGCGUUCGACUCGCCCCCGGGAGAUUUUUUCCUCGAGCAA

The variants in the series derive from B1. In words: nonsense suppression (GFP-seq) (ratio to wild type); higher = more function; SUP4oc tRNA, yeast GFP reporter sort-seq. A digest of the protocol:
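To measure nonsense suppression, tRNA variants from a library carrying ~3% random mutations were integrated into the yeast genome alongside RFP and a GFP ochre reporter under galactose control. Growth took place in raffinose/galactose medium supplemented with 80 mg/L adenine, followed by sorting into GFP/RFP bins and Illumina sequencing of each bin (phred ≥30). For each variant with ≥100 reads and ≥30 cells, the bin median GFP/RFP values were weighted by its estimated cell share per bin and referenced to the unmutated parent tRNA.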
As to C12U A13U, the nonsense suppression is 0.626.

With C12U A13G, the nonsense suppression turned out to be 0.153.

For the variant C12U A13C, the nonsense suppression was determined as 0.2.

Regarding C11G A30U, the nonsense suppression was at most 0.026.

Take C11A A14G U63C: the nonsense suppression is at most 0.026.

Turning to C11A G61A, the nonsense suppression worked out at 0.22.

With C11A U58A G69A, the nonsense suppression is at most 0.026.

Turning to G10U G84A G86U, the nonsense suppression is at most 0.026.

For the variant C11U G28A A33G, the nonsense suppression is at most 0.026.

As for C11G G26C A30C, the nonsense suppression was at most 0.026.

In the case of C12U C82U, the nonsense suppression was 0.32.

Turning to C12G U17C U21G, the nonsense suppression is at most 0.026.

Regarding C12U A30G, the nonsense suppression was found to be 0.363.

Turning to C11G A24G A74G, the nonsense suppression was at most 0.026.

With C11G U17C U21C U63C, the nonsense suppression is at most 0.026.

Consider C11U G84C A89C, for which the nonsense suppression is at most 0.026.

On to C12U A24U, for which the nonsense suppression was found to be 0.118.

C12U A60G: the nonsense suppression was found to be 0.406.

Take C12U A60U: the nonsense suppression was found to be 0.723.

For C12G C27U, the nonsense suppression is at most 0.026.

As to C11G A23G C34A C81U, the nonsense suppression was at most 0.026.

Consider C11G G15U G78C, for which the nonsense suppression is at most 0.026.

Consider C12A G61C G66C, for which the nonsense suppression was at most 0.026.

For the variant C11U U55A G61C G88C, the nonsense suppression is at most 0.026.

Turning to C11G A31U, the nonsense suppression is at most 0.026.

As to C11G A31G, the nonsense suppression is at most 0.026.

Consider G10U G66U G85A, for which the nonsense suppression was at most 0.026.

C12G U70A: the nonsense suppression was at most 0.026.

Turning to G10U G85C, the nonsense suppression is at most 0.026.

For the variant C11U C68A U76C C83G, the nonsense suppression is at most 0.026.

As for C11U G66A, the nonsense suppression is at most 0.026.

Turning to C12G A33U, the nonsense suppression is at most 0.026.

Turning to C12U A24U U71G, the nonsense suppression was at most 0.026.

Consider C11G U16G U58A G61A G67C, for which the nonsense suppression was at most 0.026.

As for C11G C12A U35G U55C U76A G84U, the nonsense suppression was at most 0.026.

C11U A24U: the nonsense suppression was determined as 0.031.

As to C12A A31G, the nonsense suppression turned out to be 0.0261.

In the case of C12A G18U G66A U70C C77G C83U, the nonsense suppression is at most 0.026.

As for C12A C77A G86U, the nonsense suppression is at most 0.026.

C12A U35A C81G: the nonsense suppression is at most 0.026.

Regarding C12U A23C G78C, the nonsense suppression is at most 0.026.

Regarding C11G C56G G84U, the nonsense suppression was at most 0.026.

For the variant C11U, the nonsense suppression was at most 0.026.

Regarding C11G C12U G61C, the nonsense suppression was at most 0.026.

In the case of C12A A24C, the nonsense suppression came to 0.035.

Regarding G10U U20G U57C, the nonsense suppression was at most 0.026.

With C12G A54G U57G A60U C77U, the nonsense suppression is at most 0.026.

Turning to G10U A31G, the nonsense suppression is at most 0.026.

Take C11A G26C G66U: the nonsense suppression was at most 0.026.

With C11A C12U G59A U71A, the nonsense suppression is at most 0.026.

In the case of C12A A33G G67U, the nonsense suppression was at most 0.026.

Turning to C11U G19A G25A C29U G59A, the nonsense suppression was at most 0.026.

For C11A U63G, the nonsense suppression was at most 0.026.

C12G A14G A33G: the nonsense suppression is at most 0.026.

As to C11U G18U A60G, the nonsense suppression is at most 0.026.

Regarding C11A A30G, the nonsense suppression turned out to be 0.0331.

C11U G18C U20G U76G: the nonsense suppression was at most 0.026.

Regarding C11A U71C A89G, the nonsense suppression is at most 0.026.

For the variant C12A G32C U57G, the nonsense suppression is at most 0.026.

As to C12U C27U, the nonsense suppression turned out to be 0.121.

Take C12U G25A A74G: the nonsense suppression was at most 0.026.

As to C12U A31G C77G, the nonsense suppression is at most 0.026.

With G10U C12G A31U G32U C68G, the nonsense suppression was at most 0.026.

With C11U G18U U58G, the nonsense suppression was at most 0.026.

For the variant C12U A33C C80G, the nonsense suppression is at most 0.026.

Regarding C11U C12A G88A, the nonsense suppression is at most 0.026.

As for C11G G26C, the nonsense suppression turned out to be 0.359.

Consider C12U G18U A30C G84A A89C, for which the nonsense suppression was at most 0.026.

G10U U21C A74U: the nonsense suppression is at most 0.026.

Take C12U A13C U20C A60C G85A: the nonsense suppression is at most 0.026.

In the case of C12U A31G G65A, the nonsense suppression was at most 0.026.

With C11G C72G, the nonsense suppression is at most 0.026.

For C12A G28C A31G U57G, the nonsense suppression was at most 0.026.

With G10U A30C U57C U63C, the nonsense suppression was at most 0.026.

Turning to C11U G85C A87G, the nonsense suppression was at most 0.026.

Consider C11U G18A, for which the nonsense suppression is at most 0.026.

In the case of C11U G61C A87U, the nonsense suppression is at most 0.026.

For C11A G25C G61C, the nonsense suppression was at most 0.026.

In the case of C12U C27U G61C, the nonsense suppression was at most 0.026.

Turning to C11A U17C, the nonsense suppression was at most 0.026.

With C11A U16C, the nonsense suppression is at most 0.026.

On to C11U A62G U63A, for which the nonsense suppression is at most 0.026.

With C11G U35C A74U C82A, the nonsense suppression was at most 0.026.

C11G U16G G66A: the nonsense suppression was at most 0.026.

On to G10U C27A, for which the nonsense suppression worked out at 0.119.

C11U U70G C79A: the nonsense suppression was at most 0.026.

In the case of C11A A30C U57A, the nonsense suppression is at most 0.026.

Take C11U A31G C77G: the nonsense suppression was at most 0.026.

Take C11A A13G: the nonsense suppression was at most 0.026.

Consider C11G A30G G67U, for which the nonsense suppression is at most 0.026.

Consider C12U A23G, for which the nonsense suppression turned out to be 0.0776.

As to C11A A60C, the nonsense suppression was at most 0.026.

On to C12U G25A, for which the nonsense suppression stood at 1.19.

For C11A C12A U17G U22G G66A U76C A89C, the nonsense suppression was at most 0.026.

As for C11G G66A G69C, the nonsense suppression was found to be 0.0424.

With C11U G19U C64A, the nonsense suppression was at most 0.026.

As to C11G C34A U63A G65C, the nonsense suppression is at most 0.026.

Turning to C12G A33U U55C C72A G73A U76C, the nonsense suppression was at most 0.026.

As to G10U G18A C75U, the nonsense suppression was at most 0.026.

C11A A33G C77A C81G: the nonsense suppression is at most 0.026.

Turning to C12U C75G, the nonsense suppression worked out at 1.23.

With C12U, the nonsense suppression came out at 0.773.

Regarding C12G G25C C75A, the nonsense suppression turned out to be 0.482.

Consider C11U G32U G69C G85C, for which the nonsense suppression was at most 0.026.

With C12G G15A G19U, the nonsense suppression is at most 0.026.

On to C11U C29G, for which the nonsense suppression was at most 0.026.

Take C11U C75A: the nonsense suppression came out at 0.168.

Consider C11G A13U A62C, for which the nonsense suppression was at most 0.026.

C11A G66C: the nonsense suppression is at most 0.026.

Take C12A A89G: the nonsense suppression is at most 0.026.

In the case of C12A G25C C68G, the nonsense suppression is at most 0.026.

Regarding C11G C29G G61U, the nonsense suppression was at most 0.026.

In the case of G10U A14U, the nonsense suppression was 0.19.

For C11U G61C, the nonsense suppression stood at 0.0829.

For C11A G26A U70A, the nonsense suppression is at most 0.026.

For C12U A13C U20A, the nonsense suppression is at most 0.026.

On to C12U A13U C79U, for which the nonsense suppression was determined as 0.0331.

On to C12G C56G G65A A74U, for which the nonsense suppression was at most 0.026.

C12U A54C: the nonsense suppression was 0.0512.

Regarding C12U A54G, the nonsense suppression worked out at 0.0372.

For the variant C12U A54U, the nonsense suppression was determined as 0.229.

On to C12U C79U, for which the nonsense suppression came out at 0.205.

Turning to G10U C34G U63A C81U, the nonsense suppression is at most 0.026.

In the case of C11G C80G, the nonsense suppression was at most 0.026.

In the case of C11U A23G A31G U76A, the nonsense suppression was at most 0.026.

Consider C12U C64U, for which the nonsense suppression was at most 0.026.

On to C12U C64A, for which the nonsense suppression is at most 0.026.

On to G10U C77G, for which the nonsense suppression was at most 0.026.

With C11G U20C G25U U63G C75A G78C, the nonsense suppression is at most 0.026.

Turning to G10U A54C G86C, the nonsense suppression was at most 0.026.

As for C11G G59A C64A, the nonsense suppression is at most 0.026.

Take G10U U55C: the nonsense suppression came to 0.0469.

Turning to C12A C34U, the nonsense suppression is 0.94.

Regarding C11U A89C, the nonsense suppression is at most 0.026.

With C12G U71G, the nonsense suppression worked out at 0.859.

On to C11U C56G G73C G78A C79G, for which the nonsense suppression is at most 0.026.

As for C11G U63A U70G, the nonsense suppression was at most 0.026.

For C12U C56U, the nonsense suppression is at most 0.026.

For C12U C56G, the nonsense suppression is at most 0.026.

For the variant C12U G19U U57C C77A A89U, the nonsense suppression is at most 0.026.

With C11U G78U, the nonsense suppression is at most 0.026.

Consider G10U C27A G85A, for which the nonsense suppression was 0.159.

As for C12U C29U, the nonsense suppression was 0.206.

For C11U C27G A74G, the nonsense suppression is at most 0.026.

Take C11U A30G A31U U35G G67C U76C: the nonsense suppression is at most 0.026.

In the case of C12U A13G U21A, the nonsense suppression stood at 0.0262.

For C11U U63G, the nonsense suppression was 0.034.

In the case of C11U A33G A74C C83A, the nonsense suppression was at most 0.026.

As for C12A G18U U70C G88U, the nonsense suppression is at most 0.026.

Turning to C12A G78A, the nonsense suppression was found to be 0.045.

For the variant G10U C29A, the nonsense suppression is at most 0.026.

With C11A A54C G59A U71C C80A G88C, the nonsense suppression is at most 0.026.

With C12G U16C A23G, the nonsense suppression worked out at 0.207.

For the variant C11A U71C, the nonsense suppression was at most 0.026.

In the case of C11A U71A, the nonsense suppression is at most 0.026.

Consider C11U A24G G26C U71A, for which the nonsense suppression was at most 0.026.

As to C12U A23C U70C, the nonsense suppression is at most 0.026.

As for C11G A24U A62C C68G, the nonsense suppression was at most 0.026.

In the case of C11G A33G, the nonsense suppression was at most 0.026.

Turning to C12U C81A, the nonsense suppression stood at 0.0405.

On to C12G U21A G59U, for which the nonsense suppression is at most 0.026.

G10U C27U C29A A60C U76G: the nonsense suppression is at most 0.026.

On to C12U C29G U35A, for which the nonsense suppression is at most 0.026.

In the case of C11U U22C, the nonsense suppression is 0.0289.

As for C12G C68G G69U A89U, the nonsense suppression turned out to be 0.0702.

As for G10U G32C, the nonsense suppression is at most 0.026.

For C11U G26A U63C, the nonsense suppression turned out to be 0.212.
